Data published in ChEMBL document CHEMBL1132719, “cycloSal-Pronucleotides of 2'-fluoro-ara- and 2'-fluoro-ribo-2',3'- dideoxyadenosine as a strategy to bypass a metabolic blockade” (J Med Chem, 1999).

Key:
CCRF-CEM [1] = experiment: Antiviral activity evaluated as the ability to inhibit the replication of HIV-2 in human T-lymphocytic cells (CEM); assay type: functional, cell-based
Method in brief: (§1)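 CEM cells at 4 × 10^5 cells/mL infected with HIV-1 (HTLV-IIIB) or HIV-2 (ROD) at ~100 CCID50 per mL. Virus stocks came from infected MT-4 supernatants. Infected cells were mixed with serial compound dilutions. Giant cell formation was scored microscopically after 4–5 days. EC50 is the 50% effective concentration.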

CCRF-CEM [2] = experiment: Cytotoxic concentration in Wild Type CEM cells; assay type: functional; conditions: Homo sapiens
C3H/3T3 [3] = experiment: (§2) Effect of compound against Moloney murine sarcoma virus (MSV)-induced transformation of C3H/3T3 embryo murine fibroblasts; assay type: functional, cell-based; conditions: Mus musculus
Method in brief: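 C3H/3T3 murine embryo fibroblasts seeded at 20 000 cells/mL, incubated 24 h, then infected for 120 min with 80 focus-forming units of Moloney murine sarcoma virus. Medium then replaced with fresh medium containing serial compound concentrations. Cell transformation scored microscopically after 6 days; EC50 taken as the concentration giving 50% inhibition of virus-induced transformation.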

C3H/3T3 [4] = experiment: (§3) Minimal cytotoxic concentration required to cause morphological alteration of C3H/3T3 fibroblast culture cells; assay type: functional; conditions: Mus musculus
CCRF-CEM [5] = experiment: Antiviral activity evaluated as the ability to inhibit the replication of HIV-1 in human T-lymphocytic cells (CEM); assay type: functional, cell-based; method in brief: as §1
[6] = Partition coefficient (logP); assay type: physicochemical; conditions: octanol/water
Method in brief: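 Compound dissolved in 1-octanol, then an equal volume of water added. Phases were vortexed 10 min and separated by centrifugation. Each phase was analysed by RP-HPLC (UV 260 nm). P was calculated from the peak areas of the aqueous and organic phases.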

C3H/3T3 [7] = experiment: as §2; assay type: functional, cell-based; conditions: Mus musculus; remark: listed apart in the source
Method in brief: (§4)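 C3H/3T3 cells seeded at 20 000 cells/mL and grown 24 h, then infected with 80 focus-forming units of MSV for 120 min. Medium was replaced with fresh medium containing the test compound. Transformation was examined microscopically after 6 days. EC50 is the concentration giving 50% inhibition of transformation. MCC is the minimum concentration causing microscopically visible morphological alteration of the cultures.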

[8] = Selectivity index by CC50 of CEM cells/EC50 of CEM cells against HIV-1; assay type: functional, CCRF-CEM
C3H/3T3 [9] = experiment: as §3; assay type: functional; conditions: Mus musculus; method in brief: as §4; remark: listed apart in the source
[10] = Hydrolysis half life in phosphate buffer.; assay type: ADME
Method in brief: (§5)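 Triester at 0.71 mM final in 25 mM Sørensen phosphate buffer, pH 7.3, 37 °C, with AZT as internal standard. Aliquots were frozen in liquid air, then analysed by RP-HPLC (UV 260 nm). k was taken from the slope of the log degradation curve of the starting triester and t1/2 derived from k. Values are the mean of duplicates, in hours.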

[11] = Hydrolysis half life in phosphate buffer; assay type: ADME; method in brief: as §5

| SMILES | EC50 (CCRF-CEM [1]) [µM] | CC50 (CCRF-CEM [2]) [µM] | EC50 (C3H/3T3 [3]) [µM] | MCC (C3H/3T3 [4]) [µM] | EC50 (CCRF-CEM [5]) [µM] | logP [6] | EC50 (C3H/3T3 [7]) [µM] | SI [8] | MCC (C3H/3T3 [9]) [µM] | half-life [10] [h] | half-life [11] [h] |
| --- | --- | --- | --- | --- | --- | --- | --- | --- | --- | --- | --- |
| Nc1ncnc2c1ncn2[C@@H]1OC(CO)C[C@H]1F (single isomer, unassigned) | > 250 | > 250 | > 50 | > 50 | > 250 | -0.2 | – | – | – | – | – |
| OCC1C[C@H](F)C(n2cnc3c(O)ncnc32)O1 (stereo not given in full) | 30 | > 250 | – | – | 41.7 | -1.19 | > 50 | >8 | > 50 | – | – |
| Nc1ncnc2c1ncn2[C@H]1CC[C@@H](CO)O1 | 4.55 | > 250 | 39.1 | > 50 | 4.33 | – | – | >57 | – | – | – |
| COc1ccc2c(c1)COP(=O)(OCC1C[C@H](F)C(n3cnc4c(N)ncnc43)O1)O2 (stereo not given in full) | 5.67 | 121 | – | – | 1.5 | 1.04 | – | – | – | 13 | – |
| Cc1cccc2c1OP(=O)(OCC1C[C@H](F)C(n3cnc4c(O)ncnc43)O1)OC2 (stereo not given in full) | 3.57 | > 250 | – | – | 3.57 | 0.51 | > 50 | 26 | > 50 | 22.2 | – |
| Nc1ncnc2c1ncn2C1OC(COP2(=O)OCc3ccccc3O2)C[C@@H]1F (stereo not given in full) | 1.85 | 137 | – | – | 4.53 | 0.95 | 1.7 | 74 | > 50 | – | 8.9 |
| Cc1cccc2c1OP(=O)(OC[C@@H]1C[C@@H](F)[C@H](n3cnc4c(N)ncnc43)O1)OC2 (stereo not given in full) | 12.5 | 118 | – | – | 11.7 | 0.93 | 2.83 | 10 | > 50 | 23.4 | – |
| Nc1ncnc2c1ncn2C1OC(COP2(=O)OCc3ccccc3O2)C[C@H]1F (stereo not given in full) | 13 | > 250 | – | – | 19 | 0.72 | 4.7 | >19 | > 50 | 8.4 | – |
| Cc1cccc2c1OP(=O)(OC[C@@H]1C[C@H](F)C(n3cnc4c(N)ncnc43)O1)OC2 (single isomer, unassigned) | 3.3 | 146 | – | – | 3.67 | 1.29 | – | 44 | – | 21.6 | – |
| Cc1cn([C@H]2C=C[C@@H](CO)O2)c(=O)[nH]c1=O [STAVUDINE] | – | 56 | – | – | – | – | – | – | – | – | – |
| COc1ccc2c(c1)COP(=O)(OCC1C[C@@H](F)C(n3cnc4c(N)ncnc43)O1)O2 (stereo not given in full) | 25 | > 250 | – | – | 20 | 0.71 | – | >12 | – | 12.3 | – |
| Cc1cccc2c1OP(=O)(OCC1C[C@@H](F)C(n3cnc4c(O)ncnc43)O1)OC2 (stereo not given in full) | 31.7 | > 250 | – | – | 75 | 0.24 | > 50 | >8 | > 50 | 22.7 | – |
| Nc1ncnc2c1ncn2[C@@H]1O[C@H](CO)C[C@@H]1F [LODENOSINE] | 40 | > 250 | > 50 | > 50 | 36.7 | -0.16 | – | >6.8 | – | – | – |
| OCC1C[C@@H](F)C(n2cnc3c(O)ncnc32)O1 (stereo not given in full) | > 250 | > 250 | – | – | > 250 | -0.96 | > 50 | – | > 50 | – | – |
